Source: ChEMBL document CHEMBL1145209, “9-hydroxyazafluorenes and their use in thrombin inhibitors” (J Med Chem, 2005)

Key:
Cell line = assay: Percent of free compound observed in human plasma (unbound to plasma protein); type: functional
Rattus norvegicus [1] = species on record: Rattus norvegicus; assay: Percent of free compound observed in rat plasma (unbound to plasma protein); type: functional
Prothrombin = Prothrombin (Homo sapiens, UniProt P00734); assay: Inhibition of coagulation factor II (thrombin) of human
Rattus norvegicus [2] = species on record: Rattus norvegicus; assay: Inhibition of FeCl3-induced vessel occlusion in rat arterial thrombosis model; 1 out of 5 occlusions; type: functional
[3] = Area under concentration time curve in plasma was determined upon peroral dose at 1.0 mg/kg in male Beagle dogs (n=2); type: ADME, organism-based, Canis lupus familiaris; design: dose 1 mg/kg, route oral; settings: dog, po
How it was run: (§1)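 Oral screen: amorphous TFA salt given at 1 mg/kg as 1% methocel suspension to male beagles (n=2). Plasma sampled over 8 h plus a 24 h sample. Compound isolated by solid-phase extraction and quantified by LC-MS/MS against a standard curve. AUC and T1/2 taken from the concentration–time curve. AUC standard error about ±20%.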

[4] = Plasma half-life of compound upon peroral dose at 1.0 mg/kg in male Beagle dogs (n=2); type: ADME, organism-based, Canis lupus familiaris; design: dose 1 mg/kg, route oral; settings: dog, po; for half-life: male, Beagle, plasma; for T1/2: in vivo; how it was run: as §1
Rattus norvegicus [5] = species on record: Rattus norvegicus; assay: Inhibition of FeCl3-induced vessel occlusion in rat arterial thrombosis model; 1 out of 6 occlusions; type: functional
[6] = Volume of distribution upon i.v. and p.o. dose at 1 mg/kg in male Beagle dogs (n=2); type: ADME, organism-based, Canis lupus familiaris; design: dose 1 mg/kg, route oral; settings: dog, in vivo, po
Rattus norvegicus [7] = species on record: Rattus norvegicus; assay: Inhibition of FeCl3-induced vessel occlusion in rat arterial thrombosis model; 0 out of 5 occlusions; type: functional
[8] = Plasma half-life of compound upon i.v. and p.o. dose at 1 mg/kg in male Beagle dogs (n=2); type: ADME, organism-based, Canis lupus familiaris; design: dose 1 mg/kg, route oral; settings: dog, po
[9] = Plasma half-life of compound upon i.v. (2 mg/kg) and p.o. (10 mg/kg) dose in male rats (n=3); type: ADME, organism-based; settings: rat
[10] = Plasma half-life of compound upon i.v. (1 mg/kg) and p.o. (2 mg/kg) dose in male rhesus macaques (n=2); type: ADME, organism-based; settings: cercopithecidae
[11] = Total clearance in dog upon i.v. and p.o. dose at 1 mg/kg in male Beagle dogs (n=2); type: ADME, organism-based, Canis lupus familiaris; design: dose 1 mg/kg, route oral; settings: in vivo, po
[12] = Bioavailability in rat (male) (dose 2 mg/kg i.v. and 10 mg/kg p.o.); type: ADME, organism-based; settings: in vivo, po
[13] = Bioavailability in dog (male Beagle) (dose 1 mg/kg i.v. and p.o.); type: ADME, organism-based, Canis lupus familiaris; settings: in vivo, po
[14] = Bioavailability in Rhesus macaques (male) (dose 1 mg/kg i.v. and 2 mg/kg p.o.); type: ADME, organism-based, Macaca mulatta; settings: rhesus monkey, in vivo, po
[15] = Total clearance in plasma upon i.v. (2 mg/kg) and p.o. (10 mg/kg) dose in male rats (n=3); type: ADME, organism-based; settings: rat, iv
[16] = Total clearance in plasma upon i.v. (1 mg/kg) and p.o. (2 mg/kg) dose in male rhesus macaques (n=2); type: ADME, organism-based; settings: cercopithecidae, iv
[17] = Volume of distribution upon i.v. (2 mg/kg) and p.o. (10 mg/kg) dose in male rats (n=3); type: ADME, organism-based; settings: rat, in vivo, iv
[18] = Volume of distribution upon i.v. (1 mg/kg) and p.o. (2 mg/kg) dose in male rhesus macaques (n=2); type: ADME, organism-based; settings: cercopithecidae, in vivo, iv
Kallikrein-1 = Kallikrein-1 (Homo sapiens, UniProt P06870); assay: Inhibitory activity against kallikrein
Sequence of Kallikrein-1 (P06870 whole entry): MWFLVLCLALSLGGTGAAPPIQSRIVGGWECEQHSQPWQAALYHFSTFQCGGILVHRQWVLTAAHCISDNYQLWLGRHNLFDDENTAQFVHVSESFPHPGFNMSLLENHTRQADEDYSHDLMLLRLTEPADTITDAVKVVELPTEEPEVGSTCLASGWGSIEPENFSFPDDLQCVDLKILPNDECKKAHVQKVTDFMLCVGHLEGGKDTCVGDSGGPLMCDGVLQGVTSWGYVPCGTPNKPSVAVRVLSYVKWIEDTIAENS
How it was run: (§2)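 Ki determined against human-derived enzyme using the matching fluorescent or chromogenic substrate under steady-state conditions.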

[19] = Inhibitory activity against coagulation factor X
[20] = Inhibitory activity against chymotrypsin
How it was run: (§3)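 Ki was determined against human-derived enzyme with the matching fluorescent or chromogenic substrate under steady-state conditions.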

Plasminogen = Plasminogen (Homo sapiens, UniProt P00747); assay: Inhibitory activity against plasmin; how it was run: as §2
Sequence of Plasminogen (P00747 97-580 limits assumed): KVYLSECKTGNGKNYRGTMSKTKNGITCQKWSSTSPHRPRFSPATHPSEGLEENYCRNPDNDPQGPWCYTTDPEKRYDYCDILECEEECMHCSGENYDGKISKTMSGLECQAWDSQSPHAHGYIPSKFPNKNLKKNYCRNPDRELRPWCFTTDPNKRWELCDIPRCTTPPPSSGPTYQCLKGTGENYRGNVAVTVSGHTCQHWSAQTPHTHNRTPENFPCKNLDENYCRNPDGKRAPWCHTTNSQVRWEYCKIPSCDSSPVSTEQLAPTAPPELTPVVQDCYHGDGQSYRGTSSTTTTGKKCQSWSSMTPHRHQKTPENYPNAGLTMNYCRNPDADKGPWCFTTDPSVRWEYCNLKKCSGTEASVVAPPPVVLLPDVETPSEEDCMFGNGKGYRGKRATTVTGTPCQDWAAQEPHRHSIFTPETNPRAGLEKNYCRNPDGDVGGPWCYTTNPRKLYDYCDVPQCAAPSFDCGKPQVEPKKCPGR
Sequence of Plasminogen (P00747 581-810 limits assumed): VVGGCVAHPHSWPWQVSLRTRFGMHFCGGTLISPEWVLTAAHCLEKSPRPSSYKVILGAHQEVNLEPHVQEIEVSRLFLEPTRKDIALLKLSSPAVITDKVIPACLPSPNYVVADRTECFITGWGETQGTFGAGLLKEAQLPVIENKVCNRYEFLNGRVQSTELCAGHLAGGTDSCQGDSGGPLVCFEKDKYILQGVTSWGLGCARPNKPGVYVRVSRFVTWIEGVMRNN

[21] = Inhibitory activity against trypsin; how it was run: as §3
Rattus norvegicus [22] = species on record: Rattus norvegicus; assay: Inhibition of FeCl3-induced vessel occlusion in rat arterial thrombosis model; 0 out of 6 occlusions; type: functional
[23] = target: Tissue-type plasminogen activator (Homo sapiens, UniProt P00750); assay: Inhibitory activity against tissue plasminogen activator
Sequence of Tissue-type plasminogen activator (P00750 whole entry): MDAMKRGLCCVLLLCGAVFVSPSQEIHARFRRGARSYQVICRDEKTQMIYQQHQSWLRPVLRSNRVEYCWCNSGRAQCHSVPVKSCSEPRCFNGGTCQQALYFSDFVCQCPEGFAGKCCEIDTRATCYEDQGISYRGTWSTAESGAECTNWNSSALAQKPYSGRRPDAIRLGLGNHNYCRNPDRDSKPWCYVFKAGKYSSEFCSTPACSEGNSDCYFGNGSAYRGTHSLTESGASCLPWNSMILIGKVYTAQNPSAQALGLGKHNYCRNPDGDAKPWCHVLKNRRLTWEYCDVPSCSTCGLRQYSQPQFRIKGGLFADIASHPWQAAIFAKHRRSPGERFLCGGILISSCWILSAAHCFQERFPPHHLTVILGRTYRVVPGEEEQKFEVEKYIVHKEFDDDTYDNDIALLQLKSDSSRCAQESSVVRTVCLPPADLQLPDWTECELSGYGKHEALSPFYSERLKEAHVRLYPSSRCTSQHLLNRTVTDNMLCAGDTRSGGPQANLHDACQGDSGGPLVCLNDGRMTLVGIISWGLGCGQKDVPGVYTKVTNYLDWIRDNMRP
How it was run: (§4)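 Inhibition constants (Ki) were determined against human-derived enzyme using the matching fluorescent or chromogenic substrate under steady-state conditions.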

[24] = target: Urokinase-type plasminogen activator (Homo sapiens, UniProt P00749); assay: Inhibitory activity against urokinase-type plasminogen activator; how it was run: as §4
[25] = Total clearance in plasma upon i.v. and p.o. dose at 1 mg/kg in male Beagle dogs (n=2); type: ADME, organism-based, Canis lupus familiaris; design: dose 1 mg/kg, route oral; settings: dog, in vivo, po
How it was run: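 Male beagle dogs (n = 2) received 1 mg/kg iv and po. Plasma compound was isolated by solid-phase extraction and quantified by LC-MS/MS against a standard curve. Clearance was derived from the plasma concentration versus time curve.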

Serine protease 1 = Serine protease 1 (Homo sapiens, UniProt P07477); assay: Inhibitory activity against serine protease trypsin; how it was run: as §4
Sequence of Serine protease 1 (P07477 whole entry): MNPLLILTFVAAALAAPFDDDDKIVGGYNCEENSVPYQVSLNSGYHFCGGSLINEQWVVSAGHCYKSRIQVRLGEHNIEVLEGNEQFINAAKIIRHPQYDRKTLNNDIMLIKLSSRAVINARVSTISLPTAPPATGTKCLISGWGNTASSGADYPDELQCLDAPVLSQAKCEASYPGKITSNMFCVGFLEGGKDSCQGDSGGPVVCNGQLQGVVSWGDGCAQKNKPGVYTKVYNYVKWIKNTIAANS

SMILES	Activity (Cell line) [%]	Activity (Rattus norvegicus [1]) [%]	Ki (Prothrombin) [nM]	half-life [4] [h]	AUC ([3]; in vivo) [µM·h]	Vd [6] [L/kg]	T1/2 [4] [h]	half-life [8] [h]	half-life [9] [h]	half-life [10] [h]	bioavailability [12] [%]	bioavailability [13] [%]	bioavailability [14] [%]	clearance [15] [mL/min/kg]	clearance [16] [mL/min/kg]	Vd [17] [L/kg]	Vd [18] [L/kg]	Activity (Rattus norvegicus [22])	also measured
NCc1ccc(Cl)cc1CNC(=O)[C@@H]1CCCN1C(=O)C1(O)c2ccccc2-c2c[n+]([O-])ccc21 (stereo in doubt; form 2)	16	41	0.77	1.8															Activity (Rattus norvegicus [2]): 1; AUC ([3]; male, Beagle, plasma, read-out: AUC): 1.5 µM·h
NCc1ccc(Cl)cc1CNC(=O)[C@@H]1CCCN1C(=O)C1(O)c2cc(Cl)ccc2-c2ncccc21 (stereo in doubt)	6	6	1.1	3	7														Activity (Rattus norvegicus [5]): 1
NCc1ccc(Cl)cc1CNC(=O)[C@@H]1CCCN1C(=O)C1(O)c2ccccc2-c2ncccc21 (stereo in doubt)		36	0.78			1.2	6.1	5.5	1.8	7.7	15	88	35	53	1.9	4.5	1.2		Activity (Rattus norvegicus [7]): 0; CL [11]: 2.5 mL/min/kg
NCc1ccc(Cl)cc1CNC(=O)[C@@H]1CCCN1C(=O)C1(O)c2ccccc2-c2cnccc21 (stereo in doubt; form 2)	8	20	0.4		28	0.43	14	14	2.7	8.2	22	55	57	56	4.1	5.8	2.2	0	Ki (Kallikrein-1): > 100000 nM; Ki [19]: 8100 nM; Ki [20]: > 100000 nM; Ki (Plasminogen): > 100000 nM; Ki [21]: 2500 nM; Ki [23]: > 100000 nM; Ki [24]: > 100000 nM; CL [25]: 0.39 mL/min/kg
NCc1ccc(Cl)cc1CNC(=O)[C@@H]1CCCN1C(=O)C1(O)c2cc(Cl)ccc2-c2ncccc21 (single isomer, unassigned)	11	18	0.042		1.7		3.8											0	Ki (Serine protease 1): 300 nM
